Measurements gathered from unrelated publications.
Compare with care: the assays were run in different laboratories.
Target: G protein-coupled receptor kinase 6 (GRK6, Homo sapiens, UniProt P43250)

Structure (SMILES) | observed | action | method | tested at | quantity | value
CCN(CC)CCNC(=O)c1c(C)[nH]c(/C=C2\C(=O)Nc3ccc(F)cc32)c1C | enzyme activity | inhibitor |  | 10 µM | inhibition | 73%
COc1cc2ncnc(Nc3ccc(Oc4ccccc4)c(C)c3C)c2cc1OC | enzyme activity | inhibitor |  | 1 µM | inhibition | -2%
CC(C)(C)c1nc2c(s1)c1nc(N)ncc1c1ccc(NS(=O)(=O)c3c(F)cccc3F)c(F)c12 | enzyme activity | inhibitor | radiometric | 1 µM | remaining activity | 76%
CNC(=O)c1cc(Oc2ccc(NC(=O)Nc3ccc(Cl)c(C(F)(F)F)c3)cc2)ccn1 | enzyme activity | inhibitor |  | 0.3 µM | inhibition | 2%
O=C1NC(=O)c2cc(Nc3ccc(F)cc3)c(Nc3ccc(F)cc3)cc21 | cell-free assay |  |  | 0.5 µM | remaining signal | 98.7%
Cc1ccc(Nc2nccc(N(C)c3ccc4c(C)n(C)nc4c3)n2)cc1S(N)(=O)=O | enzyme activity | inhibitor |  | 10 µM | inhibition | 2%
CCCOc1ccc(OC)c(F)c1C(=O)c1ccc(C(=O)N[C@@H]2CNC[C@H]2NC(=O)c2ccc3[nH]ncc3c2)cc1 | enzyme activity | inhibitor |  | 10 µM | remaining activity | 104%
Cc1ccc(NC(=O)c2ccc(C)c(C(F)(F)F)c2)cc1C#Cc1nn(C2CCC(O)CC2)c2ncnc(N)c12 (stereo not shown) | cell-free assay |  |  | 10 µM | remaining signal | 100%
COc1cc(Cl)c(C(=O)N[C@@H](CN[C@H]2CC[C@@H](N)CC2)Cc2ccc(C#N)cc2)cc1-c1ccc(CN[C@H](C)c2ccc(C)cc2)o1 | enzyme activity | inhibitor |  | 1 µM | remaining activity | 100%
Cc1sc(C(=O)NC2COC2)cc1-n1cc(NC(=O)Nc2c(F)cccc2Cl)cn1 | enzyme activity | inhibitor |  | 10 µM | remaining activity | 91.5%
Cc1ccc(C(=O)NCc2ccsc2)cc1C#Cc1cn(C(C)C)c2ncnc(N)c12 | enzyme activity | inhibitor |  | 1 µM | activity vs control | 109%
Cc1cnc(NC2CCOCC2)nc1-n1cnc(C(=O)NC(CN)c2cc(F)cc(Cl)c2)c1 (stereo not shown) | enzyme activity | inhibitor | radiometric | 1 µM | remaining activity | 81%
O=C1Nc2ccc(Cl)cc2C1=Cc1cc(Cl)c(O)c(Cl)c1 | cell-free assay |  |  | 0.5 µM | remaining signal | 89.6%
